# Calls of active or inactive are those of the source. No cut-off for these calls is given here.
# Legend:
# Histone deacetylase 1 = Histone deacetylase 1 (Homo sapiens, UniProt Q13547); assay: Inhibition of human recombinant HDAC1 expressed in insect Sf9 cells
# Method in brief: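 FLAG-tagged recombinant HDAC1 expressed in Sf9 cells, purified by anti-FLAG affinity resin and size-exclusion chromatography. Substrate BocLys(acetyl)AMC. Deacetylated product detected fluorometrically after trypsin release of AMC (excitation 360 nm). IC50 determined.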
# HCT-116 [1] = assay: Antiproliferative activity against human HCT116 cells by MTT assay; assay type: functional, cell-based
# Method in brief: (§1)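 MTT read-out of cell proliferation/cytotoxicity in human colon cancer HCT116 cells and in normal human mammary epithelial cells (HMEC); IC50 derived.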
# HMEC = assay: Antiproliferative activity against human HMEC cells by MTT assay; assay type: cell-based; method in brief: as §1
# T-24 [2] = assay: Induction of histone H4 acetylation in human T24 cells after 16 hrs by immunoblot relative to MS-275; assay type: functional, cell-based; conditions: T-24, 16 h
# Method in brief: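 T24 cells exposed to 0, 1, 5 and 25 µM for 16 h, then harvested. Histones acid-extracted, run on SDS–PAGE and immunoblotted with antibodies to H4 and to acetylated H4. Relative effective concentration expressed against MS-275 at 1 µM.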
# T-24 [3] = assay: Induction of p21WAF1/Cip1 expression in human T24 cells […] after 16 hrs by Western blot analysis relative to MS-275; assay type: functional, cell-based; conditions: T-24, 16 h
# Method in brief: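 T24 cells exposed to 0, 1, 5 and 25 µM or DMSO alone for 16 h. Whole-cell lysates analysed by Western blot with p21WAF1/Cip1 antibody. Relative effective concentration expressed against MS-275 at 1 µM.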
# HCT-116 [4] = assay: Apoptosis in human HCT116 cells; assay type: functional, cell-based
# HCT-116 [5] = assay: Cell cycle arrest in HCT116 cells by accumulation at G2/M phase; assay type: functional, cell-based; conditions: Homo sapiens
# [6] = Oral bioavailability in Sprague-Dawley rat at 5.0 mg/kg, po; assay type: ADME, organism-based; conditions: in vivo
# Method in brief: (§2)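 Pharmacokinetics with single dosing at 2.5 mg/kg iv or 5.0 mg/kg po. Vehicles were acidified saline or acidified saline/PEG400. Half-life and oral availability were determined.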
# [7] = Half life in Sprague-Dawley rat at 2.5 mg/kg, iv; assay type: ADME, organism-based; set-up: dose 2.5 mg/kg, route intravenous; conditions: in vivo; method in brief: as §2
# DU-145 = assay: Antitumor activity against DU145 xenografted nude mouse assessed as tumor growth inhibition at 80 mg/kg, po after 14 days; assay type: functional, Homo sapiens; conditions: DU-145, 336 h
# Method in brief: (§3)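 Human tumour xenografts (A549 non-small cell lung, DU145 prostate, HCT116 colon) grown in nude mice, 6 animals per group. Dosing once daily for 14 days, intraperitoneal or oral. Read-out is % tumour growth inhibition versus vehicle-treated control animals.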
# HCT-116 [8] = assay: Antitumor activity against HCT116 xenografted nude mouse assessed as tumor growth inhibition at 40 mg/kg, ip after 14 days; assay type: functional, Homo sapiens; conditions: HCT-116, ip, 336 h, route intraperitoneal; method in brief: as §3
# A549 = assay: Antitumor activity against A549 xenografted nude mouse assessed as tumor growth inhibition at 80 mg/kg, po after 14 days; assay type: functional, Homo sapiens; conditions: A549, 336 h; method in brief: as §3
# HCT-116 [9] = assay: Antitumor activity against HCT116 xenografted nude mouse assessed as tumor growth inhibition at 20 mg/kg, ip after 14 days; assay type: functional, Homo sapiens; conditions: HCT-116, ip, 336 h, route intraperitoneal; method in brief: as §3
# Chain of Histone deacetylase 1 (Q13547 whole entry): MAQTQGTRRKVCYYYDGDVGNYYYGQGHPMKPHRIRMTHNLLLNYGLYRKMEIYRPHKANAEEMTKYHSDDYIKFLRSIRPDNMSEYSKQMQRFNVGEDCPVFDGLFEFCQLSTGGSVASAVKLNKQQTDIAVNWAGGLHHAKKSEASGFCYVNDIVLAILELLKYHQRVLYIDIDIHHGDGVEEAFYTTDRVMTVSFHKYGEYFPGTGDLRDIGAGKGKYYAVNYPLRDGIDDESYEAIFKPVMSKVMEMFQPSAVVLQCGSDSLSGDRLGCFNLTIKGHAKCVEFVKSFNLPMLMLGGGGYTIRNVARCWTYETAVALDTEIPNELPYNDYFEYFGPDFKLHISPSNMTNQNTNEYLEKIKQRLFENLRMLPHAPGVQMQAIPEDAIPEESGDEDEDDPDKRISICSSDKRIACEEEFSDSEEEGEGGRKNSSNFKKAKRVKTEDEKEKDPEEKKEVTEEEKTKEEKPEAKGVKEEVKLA
SMILES,IC50 (Histone deacetylase 1) [nM],IC50 (HCT-116 [1]) [nM],EC50 (T-24 [2]) [nM],EC50 (T-24 [3]) [nM],bioavailability [6] [%],half-life [7] [min],IC50 (HMEC) [µM],Activity (HCT-116 [4]),Activity (HCT-116 [5]),inhibition in vivo at 80 mg/kg (DU-145) [%],inhibition in vivo at 40 mg/kg (HCT-116 [8]) [%],inhibition in vivo at 80 mg/kg (A549) [%],inhibition in vivo at 20 mg/kg (HCT-116 [9]) [%]
CN(C)CCn1c(=O)n(Cc2ccc(C(=O)Nc3ccccc3N)cc2)c(=O)c2ccccc21,300,1000,1000,1000,38,126,> 25,Active,Active,–,–,–,–
Nc1ccccc1NC(=O)c1ccc(CN2C(=O)c3ccccc3C2=O)cc1,200,5000,5000,3000,–,–,> 50,Active,Active,–,–,–,–
Nc1ccccc1NC(=O)c1ccc(CC2COc3ccccc3C2)cc1 (configuration not stated),1000,2000,3000,3000,–,–,23,Active,Active,–,–,–,–
Nc1ccccc1NC(=O)c1ccc(Cn2nnc3ccccc3c2=O)cc1,200,600,1000,1000,–,–,17,Active,Active,–,–,–,–
CCn1c(=O)n(Cc2ccc(C(=O)Nc3ccccc3N)cc2)c(=O)c2sccc21,300,800,1000,3000,64,72,> 50,Active,Active,–,–,–,–
Nc1ccccc1NC(=O)c1ccc(CN2Cc3ccccc3C2=O)cc1,100,500,1000,2000,34,36,37,Active,Active,–,–,–,–
Nc1ccccc1NC(=O)c1ccc(Cn2c(=O)c3ccccc3n(CCN3CCOCC3)c2=O)cc1,400,1000,3000,5000,–,–,> 25,Active,Active,–,–,–,–
Nc1ccccc1NC(=O)c1ccc(Cn2cnc3ccccc3c2=O)cc1,100,400,< 1000,1000,–,–,28,Active,Active,–,–,–,–
CCn1c(=O)n(Cc2ccc(C(=O)Nc3ccccc3N)cc2)c(=O)c2ccccc21,200,400,1000,600,–,–,25,Active,Active,–,–,–,–
Nc1ccccc1NC(=O)c1ccc(Cn2cnc3ccsc3c2=O)cc1,200,700,1000,1000,47,84,> 50,Active,Active,45,–,42,–

# More lines, main results first:
IC50 (Histone deacetylase 1) [nM],IC50 (HCT-116 [1]) [nM],EC50 (T-24 [2]) [nM],EC50 (T-24 [3]) [nM],bioavailability [6] [%],half-life [7] [min],SMILES,IC50 (HMEC) [µM],Activity (HCT-116 [4]),Activity (HCT-116 [5]),inhibition in vivo at 80 mg/kg (DU-145) [%],inhibition in vivo at 40 mg/kg (HCT-116 [8]) [%],inhibition in vivo at 80 mg/kg (A549) [%],inhibition in vivo at 20 mg/kg (HCT-116 [9]) [%]
90,900,2000,1000,–,–,Nc1ccccc1NC(=O)c1ccc(CC2COc3ccccc3C2=O)cc1 (configuration not stated),6,Active,Active,–,–,–,–
100,700,1000,1000,–,–,Cn1c(=O)n(Cc2ccc(C(=O)Nc3ccccc3N)cc2)c(=O)c2ccccc21,> 42,Active,Active,–,–,–,–
100,600,< 1000,2000,–,–,Nc1ccccc1NC(=O)c1ccc(CC2Cc3ccccc3C2=O)cc1 (configuration not stated),8,Active,Active,–,–,–,–
100,300,1000,2000,–,–,Nc1ccccc1NC(=O)c1ccc(Cn2c(=O)oc3ccccc3c2=O)cc1,21,Active,Active,–,–,–,–
30,300,1000,1000,–,–,Nc1ccccc1NC(=O)c1ccc(Cc2coc3ccccc3c2=O)cc1,9,Active,Active,–,–,–,–
100,800,1000,3000,–,–,COc1ccc(Cn2c(=O)n(Cc3ccc(C(=O)Nc4ccccc4N)cc3)c(=O)c3ccccc32)cc1,> 25,Active,Active,–,–,–,–
60,400,1000,1000,47,78,Nc1ccccc1NC(=O)c1ccc(Cn2c(=O)[nH]c3ccsc3c2=O)cc1,29,Active,Active,67,61,55,–
80,600,1000,2000,16,54,Cc1nc2ccccc2c(=O)n1Cc1ccc(C(=O)Nc2ccccc2N)cc1,> 50,Active,Active,–,–,–,–
60,800,1000,2000,–,–,Nc1ccccc1NC(=O)c1ccc(Cn2c(=O)[nH]c3ccccc3c2=O)cc1,18,Active,Active,–,59,–,51

# Source: ChEMBL document CHEMBL1138301, “N-(2-Amino-phenyl)-4-(heteroarylmethyl)-benzamides as new histone deacetylase inhibitors” (Bioorg Med Chem Lett, 2007)
